What is called EC50 is the concentration needed to bring the measured effect to its halfway point. A low value points to higher potency in that assay.

Experimental findings from ChEMBL document CHEMBL1122940, “Cyclic guanidines. 17. Novel (N-substituted amino)imidazo[2,1-b]quinazolin-2 ones: water-soluble platelet aggregation inhibitors” (J Med Chem, 1985) are described below.

The species entered for experiment [1] is Rattus norvegicus. As to the kind of experiment: In vitro inhibition of blood platelet aggregation (collagen) in rats. It counts as functional.
Experiment [2] is filed under the species Rattus norvegicus. Kind of experiment: In vitro inhibition of blood platelet aggregation (ADP) in rats. It counts as functional.
Experiment [3] has as its system Rattus norvegicus. As to the kind of experiment: Ex vivo inhibition of blood platelet aggregation (collagen) in rats at oral dose 10 mg/kg 1 hour before the test. Type of experiment: functional.
Experiment [4] relates to Rattus norvegicus. As to the kind of experiment: Ex vivo in vitro inhibition of blood platelet aggregation (ADP) in rats at oral dose 10 mg/kg 1 hour before the test. Type of experiment: functional.
For experiment [5], the system named is Rattus norvegicus. Kind of experiment: Decrease in systolic BP 3 hours after oral administration at dose 50 mg/kg. Type of experiment: functional.
In experiment [6] the test system is Rattus norvegicus. As to the kind of experiment: Change in heart rate 1 hour after oral administration at dose 50 mg/kg. Type of experiment: functional.
For experiment [7], the system named is Rattus norvegicus. Kind of experiment: Change in heart rate 3 hours after oral administration at dose 50 mg/kg. Type of experiment: functional.
For experiment [8], the system named is Rattus norvegicus. As to the kind of experiment: Decrease in systolic BP 5 hours after oral administration at dose 50 mg/kg. It counts as functional.
For experiment [9], the system named is Rattus norvegicus. As to the kind of experiment: Decrease in systolic BP 1 hour after oral administration at dose 50 mg/kg. Type of experiment: functional.
In experiment [10] the test system is Rattus norvegicus. As to the kind of experiment: Duration of inhibition of blood platelet aggregation in rats (ADP) 3 hours after oral administration at dose 10 mg/kg. Type of experiment: functional. The procedure, abridged: (§1)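 Rats got a single oral dose of 10 mg/kg, and controls got vehicle alone. Blood was collected 3 h later and aggregation was run ex vivo. Collagen-induced aggregation was read as ΔA/min and ADP-induced aggregation as ΔA. Values are mean ± SD of five animals, with percent inhibition versus vehicle control.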

In experiment [11] the test system is Rattus norvegicus. As to the kind of experiment: Decrease in systolic BP 2 hours after oral administration at dose 50 mg/kg. It counts as functional.
Experiment [12] concerns Rattus norvegicus. Kind of experiment: Decrease in systolic BP 7 hours after oral administration at dose 50 mg/kg. Type of experiment: functional.
Experiment [13] concerns Rattus norvegicus. As to the kind of experiment: Duration of inhibition of blood platelet aggregation in rats (collagen) 3 hours after oral administration at dose 10 mg/kg. Type of experiment: functional. The procedure, abridged: as §1
Experiment [14] relates to Rattus norvegicus. As to the kind of experiment: Change in heart rate 5 hours after oral administration at dose 50 mg/kg. It counts as functional.
Experiment [15] has as its system Rattus norvegicus. As to the kind of experiment: Change in heart rate 2 hours after oral administration at dose 50 mg/kg. It counts as functional.
Experiment [16] deals with Rattus norvegicus. Kind of experiment: Change in heart rate 7 hours after oral administration at dose 50 mg/kg. Type of experiment: functional.
Experiment [17] relates to Rattus norvegicus. As to the kind of experiment: Inhibition of blood platelet aggregation in rats (collagen) after intravenous infusion at dose 10 mg/kg after 10 min. Type of experiment: functional. The procedure, abridged: (§2)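 Compounds were dissolved in physiological saline and infused continuously through the femoral vein into fed rats under pentobarbital anesthesia, at 1 mg/kg over 15 min or 10 mg/kg over 10 min. Citrated cardiac blood was drawn 15 or 10 min later, and aggregation was measured as in the in vitro test. Collagen was read as ΔA/min and ADP as ΔA. Values are mean ± SD of five animals, as percent inhibition versus control.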

Experiment [18] concerns Rattus norvegicus. Kind of experiment: Inhibition of blood platelet aggregation in rats (ADP) after intravenous infusion at dose 10 mg/kg after 10 min. It counts as functional. The procedure, abridged: as §2
Experiment [19] deals with Rattus norvegicus. As to the kind of experiment: Duration of inhibition of blood platelet aggregation in rats (collagen) 3 hr after oral administration at dose 10 mg/kg. Type of experiment: functional. The procedure, abridged: as §1
Experiment [20] deals with Rattus norvegicus. Kind of experiment: Inhibition of blood platelet aggregation in rats (collagen) after intravenous infusion at dose 1 mg/kg after 15 min. Type of experiment: functional. The procedure, abridged:
as §2

In experiment [21] the test system is Rattus norvegicus. As to the kind of experiment: Inhibition of blood platelet aggregation in rats (ADP) after intravenous infusion at dose 1 mg/kg after 15 min. Type of experiment: functional. The procedure, abridged: as §2
For experiment [22], the system named is Rattus norvegicus. As to the kind of experiment: Ex vivo in vitro inhibition of blood platelet aggregation (ADP) in rats at oral dose 10 mg/kg 1 hour before the tes. Type of experiment: functional.
For experiment [23], the system named is Rattus norvegicus. Kind of experiment: Ex vivo inhibition of blood platelet aggregation (collagen) in rats at oral dose 10 mg/kg 1 hour before the test; Platelet aggregation could not be measured optically because this compound causes hemolysis. It counts as functional, organism-based. On the set-up: dose 10 mg/kg.
The test system of experiment [24] is Rattus norvegicus. As to the kind of experiment: Ex vivo in vitro inhibition of blood platelet aggregation (ADP) in rats at oral dose 10 mg/kg 1 hour before the test; Platelet aggregation could not be measured optically because this compound causes hemolysis. On the set-up: dose 10 mg/kg. It counts as functional, organism-based.

For `O=C1CN2Cc3c(cccc3N3CCCCC3)NC2=N1`, the half-maximal effective concentration (EC50) was 20 µM in experiment [1] and 22.5 µM in experiment [2].
Regarding `O=C1CN2Cc3c(sc4c3CCCC4)N=C2N1`, the platelet aggregation rate in experiment [3] was 0.073 ΔA/min. In addition, the EC50 in experiment [1] was determined as 0.1 µM. The platelet aggregation in experiment [4] is 0.112 ΔA.
In the case of `CN(C)c1cc2c(cc1Cl)NC1=NC(=O)CN1C2`, the “Change in BP” value in [5] was determined as 26 mmHg; in experiment [8] it was 28 mmHg; in experiment [9] it was 30 mmHg; in experiment [11], 27 mmHg; in experiment [12] it was 23 mmHg. Besides, the results for the platelet aggregation rate in experiment [3] and in experiment [13] were 0.082 ΔA/min and 0.136 ΔA/min, respectively. Also, the “Change in heart rate” value in experiment [6] was found to be 42%; in experiment [7], 47%; in experiment [14] it was 46%; in [15], 50%; in [16], 41%. For the same compound, the platelet aggregation in [10] is 0.171 ΔA; in experiment [4], 0.15 ΔA. Moreover, the EC50 in experiment [1] stood at 0.44 µM; in experiment [2], 1.1 µM.
As for `CC1CCN(c2ccc3c(c2)CN2CC(=O)NC2=N3)CC1`, the platelet aggregation rate in experiment [3] is 0.122 ΔA/min. The EC50 amounted to 18 µM in [1] and 2.8 µM in experiment [2]. Also, the platelet aggregation in experiment [4] was 0.188 ΔA.
In the case of `O=C1CN2Cc3cc(N4CCOCC4)ccc3N=C2N1`, the platelet aggregation rate is 0.09 ΔA/min in experiment [17] and 0.154 ΔA/min in experiment [3]. The EC50 in experiment [1] came out at 2 µM; in [2], 5 µM. Further, the platelet aggregation is 0.202 ΔA in experiment [18] and 0.201 ΔA in [4].
In turn, `Cc1cc2c(cc1N1CCCCC1)NC1=NC(=O)CN1C2` displayed an EC50 in experiment [2] of 220 µM.
With `O=C1CN2Cc3cc(N4CCOCC4)c(Cl)cc3N=C2N1`, the platelet aggregation rate in experiment [3] is 0.055 ΔA/min. The EC50 is 0.1 µM in experiment [1] and 0.36 µM in [2]. In experiment [4], the platelet aggregation is 0.122 ΔA.
Turning to `O=C1CN2Cc3c(ccc(N4CCCC4)c3Cl)NC2=N1`, the EC50 in [1] turned out to be 2.7 µM; in [2], 3 µM.
Consider `O=C1CN2Cc3c(ccc(N4CCCCC4)c3Cl)NC2=N1`, for which the EC50 in experiment [1] amounted to 1.2 µM; in experiment [2], 7.9 µM.
`CCN(CC)c1ccc2c(c1Cl)CN1CC(=O)NC1=N2`: the platelet aggregation rate in experiment [3] was 0.041 ΔA/min. Further, the figures for the EC50 in experiment [1] and in [2] were 1.3 µM and 5.6 µM, respectively. Further, the platelet aggregation in experiment [4] is 0.201 ΔA.
Take `Nc1ccc2c(c1)CN1CC(=O)NC1=N2`: the EC50 in experiment [1] was 16 µM; in experiment [2], 170 µM.
Take `CN(C)c1ccc2c(c1Cl)CN1CC(=O)NC1=N2`: the “Change in BP” value in [5] came to 35 mmHg; in experiment [8] it was 36 mmHg; in [9], 45 mmHg; in experiment [11], 43 mmHg; in experiment [12] it was 34 mmHg. Besides, the platelet aggregation rate in experiment [17] was 0 ΔA/min; in experiment [3], 0.019 ΔA/min. For the same compound, the “Change in heart rate” value in experiment [6] is recorded as 46%; in [7] it was 43%; in [14], 41%; in experiment [15], 46%; in [16] it was 38%. Further, the EC50 turned out to be 1.2 µM in [1] and 7 µM in [2]. For the same compound, the platelet aggregation was 0.208 ΔA in [18] and 0.098 ΔA in [4].
In the case of `CN(Cc1ccccc1)c1ccc2c(c1)CN1CC(=O)NC1=N2`, the EC50 in experiment [2] worked out at 26 µM.
Consider `CNc1ccc2c(c1)CN1CC(=O)NC1=N2`, for which it took 24 µM to reach a half-maximal effect in [2] (EC50).
For `CC1CCCCN1c1ccc2c(c1Cl)CN1CC(=O)NC1=N2` (stereo not drawn), the EC50 in [1] was found to be 1.4 µM; in experiment [2], 4 µM.
With `O=C1CN2Cc3cc(N4CCCCC4)ccc3N=C2N1`, the “Change in BP” value in [5] amounted to 12 mmHg; in [8], 12 mmHg; in experiment [9] it was 18 mmHg; in experiment [11], 12 mmHg; in [12], 9 mmHg. Further, the platelet aggregation rate in [3] is 0.068 ΔA/min; in [19] it was 0.118 ΔA/min; in experiment [20] it was 0 ΔA/min. Also, the “Change in heart rate” value in [6] came out at 27%; in experiment [7] it was 27%; in experiment [14], 25%; in experiment [15], 32%; in experiment [16], 17%. For the same compound, the figures for the platelet aggregation in [10], in experiment [21] and in experiment [4] were 0.158 ΔA, 0.116 ΔA and 0.121 ΔA, respectively. Further, the EC50 in experiment [1] was 0.33 µM; in [2], 3.8 µM.
Regarding `CN(C)c1ccc2c(c1)CN1CC(=O)NC1=N2`, the platelet aggregation rate in experiment [3] was 0.071 ΔA/min; in [19] it was 0.154 ΔA/min; in experiment [20] it was 0.058 ΔA/min. The results for the platelet aggregation in experiment [10], in experiment [21] and in [4] were 0.16 ΔA, 0.142 ΔA and 0.193 ΔA, respectively. The results for the EC50 in [1] and in experiment [2] were 1.4 µM and 5.4 µM, respectively.
`O=C1CN2Cc3c(Cl)cc(N4CCCCC4)cc3N=C2N1`: in [2], a half-maximal effect (EC50) was put at 350 µM.
Regarding `O=C1CN2Cc3ccc(N4CCCCC4)cc3N=C2N1`, the EC50 is 8 µM in [1] and 46 µM in [2].
In the case of `CN1CCN(c2ccc3c(c2Cl)CN2CC(=O)NC2=N3)CC1`, in experiment [3], the platelet aggregation rate was 0.149 ΔA/min. Besides, the EC50 turned out to be 3 µM in experiment [1] and 8 µM in experiment [2]. Moreover, in experiment [4], the platelet aggregation is 0.189 ΔA.
In the case of `CC1CCCCN1c1ccc2c(c1)CN1CC(=O)NC1=N2` (stereo not drawn), the platelet aggregation rate in experiment [3] was 0.145 ΔA/min. In addition, the figures for the EC50 in experiment [1] and in [2] were 1.7 µM and 2 µM, respectively. In addition, in experiment [22], the platelet aggregation was 0.19 ΔA.
As for `Cc1cc2c(cc1N1CCCCC1)CN1CC(=O)NC1=N2`, the Inhibition entry in experiment [23] and in experiment [24] was “Platelet aggregation could not be measured optically because this compound causes hemolysis” each time. Further, the EC50 in experiment [1] was 0.58 µM; in [2] it was 5.4 µM.
Turning to `O=C1CN2Cc3c(ccc(Cl)c3Cl)N=C2N1` [ANAGRELIDE], the platelet aggregation rate in experiment [3] is 0.067 ΔA/min. The platelet aggregation in experiment [22] was 0.248 ΔA.
The compound `O=C1CN2Cc3ccc(N4CCOCC4)cc3N=C2N1` registered an EC50 in experiment [2] of 96 µM.
On the same count and under the same terms, in the case of `CN(C)c1cc(Cl)c2c(c1)NC1=NC(=O)CN1C2` it was 290 µM.
For the compound `O=C1CN2Cc3cc(N4CCCCC4)c(Cl)cc3N=C2N1`, the platelet aggregation rate in experiment [3] was 0.039 ΔA/min; in [19] it was 0.18 ΔA/min. Besides, the platelet aggregation in experiment [10] is 0.189 ΔA; in [4] it was 0.137 ΔA. Also, the values for the EC50 in [1] and in experiment [2] were 0.46 µM and 0.4 µM, respectively.
Consider `CC1CCN(c2ccc3c(c2Cl)CN2CC(=O)NC2=N3)CC1`, for which the EC50 is 2.3 µM in [1] and 4 µM in experiment [2].
Take `O=C1CN2Cc3cc(N4CCCC4)ccc3N=C2N1`: the EC50 in experiment [1] worked out at 1.9 µM; in experiment [2] it was 2.6 µM.
In the same order, the values of `CN(C)c1cccc2c1CN1CC(=O)NC1=N2` are 1.5 µM and 2.7 µM.
